# Bioassay records as filed in PubChem.
# NPY-Y2 PAM-ag: human NPY-Y2 potentiation or agonism, primary screen; P49146; cells expressing NPY-Y2, potentiator/agonist read-out; activation, % at 3.6 µM; actives 0.45% (n = 220,000); in the data active = activation above about 27%;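 note: cells stimulated with NPY near EC25 plus isoproterenol at EC100; 0% = vehicle plus submaximal agonist and 100% = vehicle plus saturating agonist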
# Target sequence (P49146 whole entry, looked up): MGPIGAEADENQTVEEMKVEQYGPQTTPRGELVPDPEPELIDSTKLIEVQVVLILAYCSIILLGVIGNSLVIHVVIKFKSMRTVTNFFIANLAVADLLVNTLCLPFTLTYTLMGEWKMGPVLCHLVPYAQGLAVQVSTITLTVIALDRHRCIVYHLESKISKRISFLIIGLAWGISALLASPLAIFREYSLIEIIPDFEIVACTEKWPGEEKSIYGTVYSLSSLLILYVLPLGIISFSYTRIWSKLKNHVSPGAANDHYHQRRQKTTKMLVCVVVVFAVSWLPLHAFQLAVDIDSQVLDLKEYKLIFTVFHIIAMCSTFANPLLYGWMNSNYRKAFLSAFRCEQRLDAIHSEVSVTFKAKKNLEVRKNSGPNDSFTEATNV
# NPY-Y1 PAM-ag: potentiators or agonists of human neuropeptide Y receptor Y1; P25929; NPY-Y1 expressing cells, potentiator/agonist activation; activation, % at 3.6 µM; actives 0.37% (n = 220,000); AID 1304; in the data active = activation above about 33%, passing the limit was not always enough;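 note: cells stimulated with NPY at EC10 then isoproterenol at EC100; 0% = low agonist plus stimulus and 100% = saturating agonist plus stimulus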
# Target sequence (P25929 whole entry, looked up): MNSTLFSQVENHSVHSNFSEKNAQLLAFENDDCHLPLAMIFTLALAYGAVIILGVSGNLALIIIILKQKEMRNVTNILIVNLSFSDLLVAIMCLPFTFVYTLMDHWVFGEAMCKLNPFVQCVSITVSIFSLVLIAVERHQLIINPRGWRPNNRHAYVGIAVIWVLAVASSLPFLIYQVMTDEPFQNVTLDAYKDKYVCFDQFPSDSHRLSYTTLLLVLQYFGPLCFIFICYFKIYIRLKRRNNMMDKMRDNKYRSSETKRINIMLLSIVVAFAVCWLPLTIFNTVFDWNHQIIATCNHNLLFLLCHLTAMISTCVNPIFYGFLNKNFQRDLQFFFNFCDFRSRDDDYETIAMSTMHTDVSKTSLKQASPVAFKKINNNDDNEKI
# NPY-Y2 antag: blocks the human neuropeptide Y Y2 receptor; P49146; NPY-Y2 expressing cells, antagonist mode; inhibition, % at 2.7 µM; actives 0.99% (n = 140,000); AID 793; in the data active = inhibition above about 17%;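 note: 0% = vehicle with agonist challenge and 100% = reference antagonist with challenge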
# KCC2 mod: KCC2 (human) Cl- transport modulation. actives 2.2% (n = 190,000). KCC2 cells, thallium flux FluoZin-2 fluorescence. B-score of Tl+ flux slope (higher = more flux/activation; lower = inhibition) at 10 µM. Q9H2X9. AID 1456;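 active = thallium flux slope and its plate-corrected score both differing from the plate sample mean at a set confidence after two filtering rounds, in either direction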;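 note: slope of fluorescence scaled to starting intensity during 10 to 20 s after thallium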
# NPY Y1 blocker: blocks the human neuropeptide Y Y1 receptor; HEK293-CNG Y1 cells, membrane potential fluorescence; NPY at EC95, then isoproterenol; inhibition, % at 3.6 µM; actives 1% (n = 200,000); AID 1040;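 active = inhibition above the campaign mean inhibition of all tested compounds plus 3 SD, cut at about 20% in these data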;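 note: 0% = DMSO wells given NPY plus isoproterenol and 100% = isoproterenol alone without NPY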
#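 Material: HEK293 cells co-expressing NPY Y1 receptor and cyclic-nucleotide gated channel. Timing: compound incubation 1 h at room temperature, readout 45 min post-stimulation. Signal: fluorescence, membrane potential probe.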
# Furin inhibitor: inhibitors of human furin; P09958; purified furin, fluorogenic substrate cleavage; inhibition, % at 20 µM or 30 µM; actives 0.061% (n = 220,000); AID 463115; in the data active = inhibition above about 25%
# KCC2 secondary: KCC2 (human) modulation, secondary assay | shares compounds with KCC2 mod | HEK293-KCC2, thallium flux, FluoZin2 fluorescence; hits give high values | normalised thallium flux (F/F0 slope) at 10 µM | actives 15% (n = 3,700) | AID 1713;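 active = thallium flux slope above the same plate's solvent-only control mean plus 3 SD; inconclusive = the two replicate wells disagree; inactive = no significant difference from solvent-only control wells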
# KCC2 bumet counter: thallium flux despite bumetanide block in KCC2 cells, secondary assay 3; HEK293-KCC2 + bumetanide/ouabain, thallium flux FluoZin2; hits give high values; shares compounds with KCC2 mod; normalized thallium flux at 10 µM; actives 49% (n = 3,700);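 active = thallium entry rate above the same plate's blocked-transporter control wells by more than 3 SD; inconclusive = the two repeat wells disagree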;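 note: raw slope of fluorescence over initial fluorescence between 10 and 20 s after thallium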
# KCC2 sec2: confirmation of human KCC2 transport modulators; HEK293-KCC2, thallium flux FluoZin2 fluorescence; actives lie on both sides; F/F0 rise rate, 10–20 s post-thallium; normalized thallium flux at 10 µM; shares compounds with KCC2 mod; actives 23% (n = 3,700);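 active = thallium flux slope more than 3 SD above or below the plate's solvent-only control mean, mostly below; inconclusive = the two repeat wells disagreed; inactive = no significant shift from solvent-only controls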;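 note: raw slope with 0.1% DMSO as baseline and bumetanide as block control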
# HEK counter1: counter-screen for KCC2 modulators: effect in parental HEK293 cells | shares compounds with KCC2 mod | actives 46% (n = 3,700) | thallium flux rate (normalised fluorescence) at 10 µM | thallium flux FluoZin2, ouabain; baseline-ratio fluorescence slope, 10–20 s after thallium;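 active = thallium flux rate significantly above the same plate's solvent-only control wells, beyond their mean plus 3 SD; inconclusive = the two replicate wells gave conflicting results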
# KCC2 retest ouab: confirmation of human KCC2 modulators with ouabain | shares compounds with KCC2 mod | HEK293-KCC2, thallium flux FluoZin2 fluorescence; bidirectional: low = inhibitor, high = activator | raw Tl+ flux slope (below DMSO = inhibition, above = activation) at 10 µM | actives 48% (n = 3,700);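 active = thallium flux slope beyond 3 SD from same-plate DMSO control mean in most replicates, usually higher, sometimes lower; inconclusive = repeat tests gave conflicting results; inactive = no significant difference from controls in most replicates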;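 note: slope of initial-normalized fluorescence between seconds 10 and 20 after thallium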
# HEK293 Tl flux2: counter-screen for KCC2 modulators: effect in parental HEK293 cells. shares compounds with KCC2 mod. thallium flux slope at 10 µM. actives 33% (n = 3,700). thallium flux FluoZin-2 fluorescence slope;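 active = thallium flux slope above the same plate's solvent-control mean plus 3 SD in both duplicate wells; inconclusive = duplicate wells that disagreed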;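 note: run without ouabain in cells lacking the KCC2 cotransporter; slope of fluorescence scaled to its starting value between 10 and 20 s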
# Starred values were filed as active, the others as inactive; u = inconclusive; x = not tested or not shown. Most compounds without a hit are left out; they make up all but 3.7% or so of the library.
SMILES,NPY-Y2 PAM-ag,NPY-Y1 PAM-ag,NPY-Y2 antag,KCC2 mod,NPY Y1 blocker,Furin inhibitor,KCC2 secondary,KCC2 bumet counter,KCC2 sec2,HEK counter1,KCC2 retest ouab,HEK293 Tl flux2
CCCC(=O)c1ccc2c(c1)OCCO2,-5,1,7,x,6,-13,x,x,x,x,x,x
O=C(CC1SCCNC1=O)Nc1cccc([N+](=O)[O-])c1 (stereo unspecified),-3,19,x,-0.092,x,-20,x,x,x,x,x,x
CCOCCCNCC(O)c1ccccc1 (stereo unspecified),1,-43,0,0.56,9,-27,x,x,x,x,x,x
Cc1ncoc1C(=O)N1CCCC(C(=O)c2ccc(-c3ccccc3)cc2)C1 (stereo unspecified),3,18,x,-3.3*,3,-22,u,0.0062,0.03,0.0065,0.021*,u
CCSc1nc(=S)cc(C)[nH]1,-10,18,x,46*,x,-4,0.027*,0.052*,u,0.034*,0.043*,0.018*
Cc1ccn2cc(-c3ccc(NC(=O)c4ccco4)cc3)nc2c1,-2,-5,0,-0.76,2,10,x,x,x,x,x,x
COc1ccccc1CNC(=O)C1CCC(CNc2c(N3CCC(C)CC3)c(=O)c2=O)CC1 (stereo unspecified),9,4,x,-0.79,x,-28,x,x,x,x,x,x
c1ccc(-c2nc(CSc3n[nH]c(-c4cccs4)n3)cs2)cc1,-27,-21,10,-3.8*,3,-19,0.0063,0.0045,0.024*,0.0067,0.016,0.01
CCCCCCCCNC(=O)C(CCC(=O)OCc1ccccc1)NC(C)=O (stereo unspecified),-30,-18,4,x,1,-4,0.0056,0.0043,0.023*,u,0.013*,0.0099
O=C(C1CCCN(S(=O)(=O)c2cccc3nonc23)C1)N1CCC(Cc2ccccc2)CC1 (stereo unspecified),12,0,2,x,-3,-18,0.0057,u,0.024*,0.0067,u,0.01
CC(C)n1nc(C(=O)Nc2nc3ccccc3[nH]2)c2ccccc2c1=O,-3,-20,x,-4*,9,-24,0.015,0.0037,0.025*,u,0.014,0.0088
c1ccc(-c2n[nH]c3ccccc23)cc1,-7,5,1,-2.9*,1,-7,0.0077,0.0061,0.03,0.0066,0.02,0.0096
O=c1c2ccccc2nc(-c2ccc([N+](=O)[O-])cc2)n1O,-4,0,x,9*,5,-19,u,0.02*,0.034,0.016*,0.028*,u
c1ccc(CN2CN=C(Nc3nc4ccccc4s3)NC2)cc1,4,-17,-1,-0.02,8,-26,x,x,x,x,x,x
Oc1ccccc1-c1cc(-c2ccco2)[nH]n1,-1,12,0,x,-6,-17,x,x,x,x,x,x
O=C(N/N=C/c1ccc(-c2cccc(C(F)(F)F)c2)o1)c1ccccc1O,-8,-3,1,4.8*,0,1,0.0069,0.029*,0.033,0.016*,u,0.019*
COc1ccc(CCC(=O)O)c(O)c1,x,x,x,0.46,x,-34,x,x,x,x,x,x
O=C(CN(c1ccc2c(c1)OCCO2)S(=O)(=O)c1ccccc1)N1CCN(Cc2ccccc2)CC1,6,-3,x,-4.1*,-2,-28,0.0061,u,0.023*,0.0072,u,0.01
COc1ccc(C(=O)Nc2cccc(/C=C(\CCC(=O)O)c3nc4ccccc4s3)c2)cc1,-18,13,x,-3.8*,x,-10,0.005,u,0.024*,0.0068,0.013*,u
Cc1ccc2nc(CSc3nc(C)cc(C)c3C#N)[nH]c2c1,-1,-8,5,5.9*,8,-13,0.017,0.0035,0.025*,0.0061*,0.014,0.0094
O=C(Nc1ccccn1)c1cccs1,13,-4,2,0.39,-2,-19,x,x,x,x,x,x
COc1cccc(NC(=O)C(c2ccccc2)N2CCCCC2)c1 (stereo unspecified),-1,9,x,0.099,11,-24,x,x,x,x,x,x
O=C(Cn1nc(C(F)(F)F)c2c1CCCC2)N1CCOCC1,-10,-18,x,1.7,3,-7,x,x,x,x,x,x
COc1cccc2sc(NN)nc12,20,35,x,0.79,-1,-11,x,x,x,x,x,x
O=C(c1ccccc1)c1ccc(OCC(O)CN2CCCCC2)cc1 (stereo unspecified),-20,3,5,x,6,-18,x,x,x,x,x,x
SMILES,NPY-Y2 PAM-ag,NPY-Y1 PAM-ag,NPY-Y2 antag,KCC2 mod,NPY Y1 blocker,Furin inhibitor,KCC2 secondary,KCC2 bumet counter,KCC2 sec2,HEK counter1,KCC2 retest ouab,HEK293 Tl flux2
O=C(Cn1cnc2c(nnn2-c2ccc(F)cc2)c1=O)N1CCCc2ccccc21,3,7,7,-4.4*,3,-24,0.0071,0.0048,0.027,0.0075,0.017,0.0099
CSc1cc(C)c(OCC(=O)Nc2ccc(NC(C)=O)cc2)c(C)c1,0,6,x,x,2,-25,x,x,x,x,x,x
CC(=O)Nc1ccc(NC(=O)COC(=O)C2(c3ccc(Cl)cc3)CCCC2)cc1,7,6,-3,-0.048,-3,-20,x,x,x,x,x,x
Cc1cccc(-n2c(-c3csc(C)c3)n[nH]c2=S)c1,-14,-21,4,-0.86,0,-15,x,x,x,x,x,x
Cc1cc(C(=O)CSc2nc(N)cc(=O)[nH]2)c(C)n1CCc1ccc(F)cc1,-25,16,5,-4.2*,9,-20,0.0092,0.0051,0.033,0.0074,0.018,0.011
Cn1c(=O)c2c(ncn2CC(=O)N/N=C/C=C/c2ccccc2[N+](=O)[O-])n(C)c1=O,-7,7,x,-0.19,x,-5,x,x,x,x,x,x
O=C(NNS(=O)(=O)c1ccc2ccccc2c1)C1CCN(Cc2ccccc2)CC1,-29,-17,6,x,9,-9,0.0065,0.0046,0.026,0.007,u,0.011
COc1ccc(CCNc2oc(COc3ccccc3F)nc2C#N)cc1OC,-24,2,5,-4*,7,-9,0.0061,u,0.026*,0.0062*,0.015*,u
COc1ccccc1/C=N/NC(=S)NCc1ccco1,-26,-35,x,4.3,x,-10,x,x,x,x,x,x
